# ERAP1 inh = ERAP1 (human) enzyme inhibition; recombinant ERAP1, Leu-AMC fluorescence, 60 min; 0.15% of 340,000 active; inhibition, % at 10.7 µM; AID 652197;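 active = mean replicate inhibition of at least 30%, or all replicates individually reaching that 30% level; inactive = mean below 30% and not every replicate reaching it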;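 also: 0% = neutral control wells and 100% = L-leucinethiol positive control wells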
# SIRT5 block = sirtuin-5 (human) deacylase inhibition | Q9NXA8 | Purified SirT5, succinyl-peptide AMC, trypsin-coupled fluorescence | inhibition, % at 15 µM | 1.1% of 330,000 active; in the data active = inhibition above about 15%
# Target sequence (Q9NXA8 whole entry, looked up): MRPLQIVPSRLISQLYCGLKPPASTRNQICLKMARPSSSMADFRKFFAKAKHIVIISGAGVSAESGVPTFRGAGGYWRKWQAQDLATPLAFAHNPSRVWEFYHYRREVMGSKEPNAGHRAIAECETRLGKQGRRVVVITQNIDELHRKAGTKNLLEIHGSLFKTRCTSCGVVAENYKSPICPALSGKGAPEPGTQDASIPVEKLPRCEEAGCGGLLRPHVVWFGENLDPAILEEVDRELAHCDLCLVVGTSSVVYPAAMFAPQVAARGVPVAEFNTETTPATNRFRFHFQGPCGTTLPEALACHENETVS
# S100A4 inh HTS = blocks human S100A4 binding to myosin IIA peptide; P26447; S100A4/TAMRA-MyoIIA peptide fluorescence polarization; inhibition, % at 10.7 µM; 0.14% of 360,000 active; AID 652163;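 active = mean inhibition of at least 70% across replicates, with every replicate also reaching that level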
# Target sequence (P26447 whole entry, looked up): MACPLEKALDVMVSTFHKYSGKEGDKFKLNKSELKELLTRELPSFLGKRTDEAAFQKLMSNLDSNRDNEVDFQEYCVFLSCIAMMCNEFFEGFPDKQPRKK
#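 Test system: S100A4 monomer protein; Medium: HEPES pH 7.2 with CaCl2, KCl, NaCl, DTT, Triton; Probe or stimulus: TAMRA-labelled myosin IIA heavy-chain peptide probe, 5 nM; Doses: one dose per compound; Times: polarization read 5 min after assay mix addition, stable 5–60 min; Benchmarks: neutral control DMSO, positive control TFP.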
# rRNA inh HTS = inhibits bacterial ribosomal RNA function over humanized ribosomes; 1.6% of 350,000 active; GFP signal change (wild-type ribosome), % (no concentration beside the values); AID 720706; E. coli WT GFP vs humanized-ribosome RFP mutants, fluorescence, 24 h; hits give low values; DMSO median 0, no signal -100;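 active = significant combined selectivity score with lowered wild-type GFP, culture density cut under 30%, mutant RFP and density less affected; inactive = any of these conditions unmet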
# CFTR F508del cor = correctors of CFTR F508del function in bronchial epithelial cells. CFBE cells, YFP halide quenching; stimulated with forskolin plus potentiator P3; % fluorescence drop versus neutral controls. AID 720511. 0.36% of 350,000 active. activity (quench increase), % at 7.58 µM;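 active = mean added fluorescence quench of at least 8% versus neutral control, with both replicates also reaching 8%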;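 also: cells transiently co-express mutant CFTR-F508del with the halide-sensitive YFP; corrector assay measuring rescue of mutant channel to the surface after 24 h compound exposure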
# Numbers without * were called inactive; . = not tested or not shown. An excerpt weighted towards active compounds, which were near 3.1% of everything screened.
SMILES,ERAP1 inh,SIRT5 block,S100A4 inh HTS,rRNA inh HTS,CFTR F508del cor
CCCC#Cc1cnc2c(c1)C(=O)N([C@H](C)CO)C[C@@H](C)[C@@H](CN(C)C(=O)Nc1c(C)noc1C)O2,6,-2,7,-1,-1
CSc1cccc(CN2CCN(Cc3ccccc3)C(CCO)C2)c1 (stereo not given),-2,-7,-10,-5,1
COc1ccc(C)cc1-n1c(=O)c2ccccc2c2ccccc2c1=O,8,-4,-1,-26*,0
Cc1noc(C)c1S(=O)(=O)Nc1ccc2c(c1)C(=O)N([C@H](C)CO)C[C@H](C)[C@H](CN(C)S(=O)(=O)c1c(C)noc1C)OCCCC[C@H](C)O2,-13,7,5,2,1
O=C1NC(CCc2ccccc2)C(=O)N1Cc1ccc(Br)cc1 (stereo not given),-1,3,0,9,0
COc1ccc2c(c1OC)C(=O)OC2Nc1nc(-c2cc3cc(Br)ccc3oc2=O)cs1 (stereo not given),-1,2,0,-26*,0
Cc1onc(-c2ccc3c(c2)OCO3)c1-c1ccc2[nH]ccc2c1,1,-3,-10,-17,-6
CCOc1ccc(NC(=O)COC(=O)c2cc([N+](=O)[O-])ccc2N2CCOCC2)cc1,2,-1,1,-12,0
C[C@H]1CN([C@@H](C)CO)C(=O)c2cc(NS(=O)(=O)c3cn(C)cn3)ccc2O[C@@H]1CN(C)S(=O)(=O)c1cccs1,0,4,-3,1,2
O=S(=O)(NC[C@@H]1CC[C@H]2[C@H](CN2Cc2cccc(-c3ccccn3)c2)O1)c1ccccc1,-5,18*,13,.,2
Cc1csc(=NC(=O)c2ccccc2)n1Cc1ccco1,2,0,7,-23,-1
Cc1ccc(-c2c[n+](CC(=O)c3ccc(Br)cc3)c3n2CCCCC3)cc1,1,-2,4,-51,2
COc1cccc(C(=O)N[C@H](C(=O)N2CCC[C@H]2C(=O)NCCc2ccccc2Cl)C(C)C)c1,6,-3,-8,-2,-6
O=c1c(Cc2ccc(Cl)cc2Cl)c(O)ccn1Cc1ccncc1,2,-5,0,-35*,-1
O=C(CC(c1ccco1)S(=O)(=O)c1ccccc1)c1ccccc1 (stereo not given),3,20*,-5,8,0
O=C(CCl)Nc1cccc(Oc2ccccc2)c1,-2,-3,-7,-26*,-4
CN(CC(=O)Nc1ccc(Cl)c(C(F)(F)F)c1)C(=O)CCN1C(=O)C2CCCCC2C1=O (stereo not given),-1,-3,1,-22,10*
C[C@H](CO)N1C[C@H](C)[C@H](CN(C)C(=O)Nc2ccc(C(F)(F)F)cc2)OCCCC[C@H](C)Oc2ccc(NS(=O)(=O)c3ccc(Cl)cc3)cc2C1=O,-1,40*,2,3,0
C[C@@H]1CN([C@H](C)CO)S(=O)(=O)c2ccc(/C=C/c3ccccc3)cc2O[C@H]1CN(C)Cc1ccccc1,0,23*,54,-1,4
COc1cc(/C=N/NC(=O)c2[nH]nc3c2CCc2ccccc2-3)ccc1O,3,3,-5,-20*,-4
C[C@H](O)C#Cc1ccc2c(c1)O[C@H](CN(C)Cc1ccccc1)[C@@H](C)CN([C@H](C)CO)S2(=O)=O,-1,0,-16,-10,0
C[C@@H]1CN([C@@H](C)CO)C(=O)c2cc(/C=C/c3ccccc3)cnc2O[C@H]1CN(C)C(=O)CN1CCOCC1,1,-10,7,0,-5
NC(=O)c1ccc(NC(=O)CCCc2nc(-c3ccccc3Cl)no2)cc1,0,18*,6,4,.
FC(F)(F)c1ccc(Oc2ccc3ccccc3c2Br)nc1,-1,24*,2,-6,-3
CN(Cc1ccccc1)S(=O)(=O)c1cccc(C(=O)O)c1,-3,31*,10,2,5
SMILES,ERAP1 inh,SIRT5 block,S100A4 inh HTS,rRNA inh HTS,CFTR F508del cor
COCCCNC(=O)CNC(=O)c1nn(-c2ccc(OC)c(Cl)c2)c(=O)c2ccccc12,4,17*,7,2,2
COc1cccc(S(=O)(=O)N2CCCCN3[C@H](CO)[C@H](c4ccc(C5=CCCCC5)cc4)[C@H]3C2)c1,.,.,.,-32*,-3
CC(C)NC(=O)N(C)C[C@@H]1Oc2ccc(NC(=O)Cc3ccccc3)cc2C(=O)N([C@H](C)CO)C[C@@H]1C,2,-3,1,3,-2
CCOc1cccc2sc(N(CCCN(C)C)C(=O)c3ccc(S(=O)(=O)N(C)Cc4ccccc4)cc3)nc12,-1,-4,-2,-39*,-2
COc1ccccc1-c1c(C)oc2c(CN3CCOCC3)c(O)ccc2c1=O,2,-35,-5,-7,0
Cc1ccc(-c2csc3nc(CN(C)Cc4ccccc4)[nH]c(=O)c23)cc1,0,0,-12,-32,2
COc1ccc(NC(=O)Nc2ccc3c(c2)[C@@H]2C[C@@H](CC(=O)N4CCN(C)CC4)O[C@H](CO)[C@@H]2O3)cc1,2,-4,9,7,4
CCCNC(=O)N(C)C[C@H]1Oc2cc(C#CC(C)C)ccc2S(=O)(=O)N([C@H](C)CO)C[C@H]1C,-3,2,-31,-6,0
CN1c2ccc(-c3cccc(C#N)c3)cc2[C@H]2[C@H](CCN2S(=O)(=O)c2ccccc2F)[C@H]1CO,4,-19,123*,-5,1
CN1CCN(Cc2c(O)ccc3cc(Br)ccc23)CC1,-1,1,2,-28,-2
Cc1noc(C)c1S(=O)(=O)N(C)C[C@@H]1OCCCC[C@@H](C)Oc2ccc(NC(=O)NC(C)C)cc2C(=O)N([C@@H](C)CO)C[C@H]1C,1,1,-10,2,0
C[C@H]1CN([C@@H](C)CO)C(=O)c2cc(-c3ccc(C#N)cc3)cnc2O[C@H]1CN(C)CC1CCOCC1,1,-9,-4,3,2
CN(C(=O)c1ccc(NC(=O)Cc2cccc(NC(=O)C3CCN(C(=O)CCc4ccccc4)CC3)c2)cc1)C1CC1,-1,-1,-1,1,3
O=C(C[C@@H]1C[C@H]2c3cc(NC(=O)c4ccc5c(c4)OCO5)ccc3O[C@H]2[C@@H](CO)O1)NCc1ccc(Oc2ccccc2)cc1,3,-2,9,0,1
CC(NCc1ccccc1Cl)C(=O)Nc1ccc(C#N)cc1 (stereo not given),-1,3,-3,-29*,2
c1ccc(N=NC2=NN(c3ccccc3)CS2)cc1,-4,-2,-3,-30*,0
C/C=C/c1ccc([C@H]2[C@@H](CO)N(CC3CCCCC3)[C@@H]2CNC(C)C)cc1,2,19*,-6,5,4
COc1cccc(S(=O)(=O)Nc2ccc3c(c2)C(=O)N(C)C[C@H](OC)[C@H](C)CN(C(=O)Cc2cccnc2)[C@H](C)CO3)c1,-2,.,6,2,0

# Bioassay records as filed in PubChem.
